Laboratory results as given in ChEMBL document CHEMBL1275526, “Differential azole antifungal efficacies contrasted using a Saccharomyces cerevisiae strain humanized for sterol 14 alpha-demethylase at the homologous locus” (2008).
In brackets after ≈: the same amount, converted by molar mass.

Columns and labels:
Type in all cases: functional
Saccharomyces cerevisiae [1] = assay: Antifungal activity against Saccharomyces cerevisiae BY4741 harboring human CYP51 assessed as growth rate at 2 ug/ml (reference value: 0.157%); settings: at 2 µg/mL
Saccharomyces cerevisiae [2] = assay: Antifungal activity against Saccharomyces cerevisiae BY4741 harboring human CYP51 by broth microdilution method
Method in brief: (§1)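 Adapted CLSI M-27A broth microdilution for S. cerevisiae, run in triplicate. Overnight cultures were diluted in YM, pH 7.0, to 2.5 x 10^3 cells/ml, with drug diluted in YM over 0 to 16 or 0 to 128 µg/ml depending on azole. Plates were incubated 48 h at 30°C. MIC was the concentration giving 80% growth inhibition.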

Saccharomyces cerevisiae [3] = assay: Antifungal activity against Saccharomyces cerevisiae BY4741 harboring human CYP51 assessed as growth rate at 1 ug/ml (reference value: 0.157%); settings: at 1 µg/mL
Saccharomyces cerevisiae [4] = assay: Antifungal activity against Saccharomyces cerevisiae BY4741 harboring human CYP51 assessed as growth rate at 0.5 ug/ml (reference value: 0.157%); settings: at 0.5 µg/mL
Saccharomyces cerevisiae [5] = assay: Antifungal activity against Saccharomyces cerevisiae BY4741 assessed as growth rate at 2 ug/ml (reference value: 0.144%)
Saccharomyces cerevisiae [6] = assay: Antifungal activity against Saccharomyces cerevisiae BY4741 assessed as growth rate at 1 ug/ml (reference value: 0.144%)
Saccharomyces cerevisiae [7] = assay: Antifungal activity against Saccharomyces cerevisiae BY4741 assessed as growth rate at 0.5 ug/ml (reference value: 0.144%)
Saccharomyces cerevisiae [8] = assay: Antifungal activity against wild-type Saccharomyces cerevisiae BY4741 by broth microdilution method; method in brief: as §1
Saccharomyces cerevisiae [9] = assay: Antifungal activity against Saccharomyces cerevisiae BY4741 harboring human CYP51 assessed as growth rate at 16 ug/ml (reference value: 0.157%); settings: at 16 µg/mL
Saccharomyces cerevisiae [10] = assay: Antifungal activity against Saccharomyces cerevisiae BY4741 harboring human CYP51 assessed as accumulation of 14-alpha-methylergosta-8,24(28)-dien-3beta-6alpha-diol at 16 ug/ml
Saccharomyces cerevisiae [11] = assay: Antifungal activity against Saccharomyces cerevisiae BY4741 harboring human CYP51 assessed as accumulation of lanosterol at 16 ug/ml (reference value: 23+/- 1.08 %)
Saccharomyces cerevisiae [12] = assay: Antifungal activity against Saccharomyces cerevisiae BY4741 harboring human CYP51 assessed as accumulation of ergosterol at 16 ug/ml (reference value: 54+/- 0.82 %)
Saccharomyces cerevisiae [13] = assay: Antifungal activity against wild-type Saccharomyces cerevisiae BY4741 assessed as accumulation of 14-alpha-methylergosta-8,24(28)-dien-3beta-6alpha-diol at 16 ug/ml
Saccharomyces cerevisiae [14] = assay: Antifungal activity against Saccharomyces cerevisiae BY4741 harboring human CYP51 assessed as growth rate at 8 ug/ml (reference value: 0.157%); settings: at 8 µg/mL
Saccharomyces cerevisiae [15] = assay: Antifungal activity against Saccharomyces cerevisiae BY4741 assessed as growth rate at 16 ug/ml (reference value: 0.144%)
Saccharomyces cerevisiae [16] = assay: Antifungal activity against Saccharomyces cerevisiae BY4741 assessed as growth rate at 8 ug/ml (reference value: 0.144%)
Saccharomyces cerevisiae [17] = assay: Antifungal activity against wild-type Saccharomyces cerevisiae BY4741 assessed as accumulation of lanosterol at 16 ug/ml (reference value: 17+/- 1.22 %)
Saccharomyces cerevisiae [18] = assay: Antifungal activity against Saccharomyces cerevisiae BY4741 harboring human CYP51 assessed as accumulation of 14-alpha-methylergosta-8,24(28)-dien-3beta-6alpha-diol at 8 ug/ml
Saccharomyces cerevisiae [19] = assay: Antifungal activity against Saccharomyces cerevisiae BY4741 harboring human CYP51 assessed as accumulation of ergosterol at 8 ug/ml (reference value: 54+/- 0.82 %)
Saccharomyces cerevisiae [20] = assay: Antifungal activity against wild-type Saccharomyces cerevisiae BY4741 assessed as accumulation of 14-alpha-methylergosta-8,24(28)-dien-3beta-6alpha-diol at 8 ug/ml
Saccharomyces cerevisiae [21] = assay: Antifungal activity against wild-type Saccharomyces cerevisiae BY4741 assessed as accumulation of lanosterol at 8 ug/ml (reference value: 17+/- 1.22 %)
Saccharomyces cerevisiae [22] = assay: Antifungal activity against wild-type Saccharomyces cerevisiae BY4741 assessed as accumulation of ergosterol at 8 ug/ml (reference value: 57+/- 1.00 %)
Saccharomyces cerevisiae [23] = assay: Antifungal activity against Saccharomyces cerevisiae BY4741 assessed as growth rate at 4 ug/ml (reference value: 0.144%)
Saccharomyces cerevisiae [24] = assay: Antifungal activity against Saccharomyces cerevisiae BY4741 harboring human CYP51 assessed as growth rate at 4 ug/ml (reference value: 0.157%); settings: at 4 µg/mL
Saccharomyces cerevisiae [25] = assay: Antifungal activity against Saccharomyces cerevisiae BY4741 harboring human CYP51 assessed as accumulation of 14-alpha-methylergosta-8,24(28)-dien-3beta-6alpha-diol at 4 ug/ml
Saccharomyces cerevisiae [26] = assay: Antifungal activity against Saccharomyces cerevisiae BY4741 harboring human CYP51 assessed as accumulation of lanosterol at 4 ug/ml (reference value: 23+/- 1.08 %)
Saccharomyces cerevisiae [27] = assay: Antifungal activity against Saccharomyces cerevisiae BY4741 harboring human CYP51 assessed as accumulation of ergosterol at 4 ug/ml (reference value: 54+/- 0.82 %)
Saccharomyces cerevisiae [28] = assay: Antifungal activity against wild-type Saccharomyces cerevisiae BY4741 assessed as accumulation of 14-alpha-methylergosta-8,24(28)-dien-3beta-6alpha-diol at 4 ug/ml
Saccharomyces cerevisiae [29] = assay: Antifungal activity against wild-type Saccharomyces cerevisiae BY4741 assessed as accumulation of lanosterol at 4 ug/ml (reference value: 17+/- 1.22 %)
Saccharomyces cerevisiae [30] = assay: Antifungal activity against wild-type Saccharomyces cerevisiae BY4741 assessed as accumulation of ergosterol at 4 ug/ml (reference value: 57+/- 1.00 %)
Saccharomyces cerevisiae [31] = assay: Antifungal activity against Saccharomyces cerevisiae BY4741 harboring human CYP51 assessed as accumulation of 14-alpha-methylergosta-8,24(28)-dien-3beta-6alpha-diol at 0.25 ug/ml
Saccharomyces cerevisiae [32] = assay: Antifungal activity against wild-type Saccharomyces cerevisiae BY4741 assessed as accumulation of 14-alpha-methylergosta-8,24(28)-dien-3beta-6alpha-diol at 0.25 ug/ml
Saccharomyces cerevisiae [33] = assay: Antifungal activity against wild-type Saccharomyces cerevisiae BY4741 assessed as accumulation of lanosterol at 0.25 ug/ml (reference value: 17+/- 1.22 %)
Saccharomyces cerevisiae [34] = assay: Antifungal activity against wild-type Saccharomyces cerevisiae BY4741 assessed as accumulation of ergosterol at 0.25 ug/ml (reference value: 57+/- 1.00 %)
Saccharomyces cerevisiae [35] = assay: Antifungal activity against Saccharomyces cerevisiae BY4741 assessed as growth rate at 0.25 ug/ml (reference value: 0.144%)
Saccharomyces cerevisiae [36] = assay: Antifungal activity against Saccharomyces cerevisiae BY4741 assessed as growth rate at 0.125 ug/ml (reference value: 0.144%)
Saccharomyces cerevisiae [37] = assay: Antifungal activity against Saccharomyces cerevisiae BY4741 harboring human CYP51 assessed as growth rate at 0.25 ug/ml (reference value: 0.157%); settings: at 0.25 µg/mL
Saccharomyces cerevisiae [38] = assay: Antifungal activity against Saccharomyces cerevisiae BY4741 harboring human CYP51 assessed as growth rate at 0.125 ug/ml (reference value: 0.157%); settings: at 0.125 µg/mL
Saccharomyces cerevisiae [39] = assay: Antifungal activity against Saccharomyces cerevisiae BY4741 harboring human CYP51 assessed as accumulation of lanosterol at 0.25 ug/ml (reference value: 23+/- 1.08 %)
Saccharomyces cerevisiae [40] = assay: Antifungal activity against Saccharomyces cerevisiae BY4741 harboring human CYP51 assessed as accumulation of ergosterol at 0.25 ug/ml (reference value: 54+/- 0.82 %)

Row | SMILES | Activity (Saccharomyces cerevisiae [1]) | MIC (Saccharomyces cerevisiae [2]) | Activity (Saccharomyces cerevisiae [3]) | Activity (Saccharomyces cerevisiae [4]) | Activity (Saccharomyces cerevisiae [5]) | Activity (Saccharomyces cerevisiae [6]) | Activity (Saccharomyces cerevisiae [7]) | MIC (Saccharomyces cerevisiae [8]) | Activity (Saccharomyces cerevisiae [9]) | Activity (Saccharomyces cerevisiae [14]) | Activity (Saccharomyces cerevisiae [15]) | Activity (Saccharomyces cerevisiae [16]) | Activity (Saccharomyces cerevisiae [23]) | Activity (Saccharomyces cerevisiae [24]) | further results
1 | Clc1ccccc1C(c1ccccc1)(c1ccccc1)n1ccnc1 [CLOTRIMAZOLE] | 0.169% | 8 µg/mL (≈ 23.2 µM) | 0.173% | 0.162% | 0.088% | 0.123% | 0.11% | 8 µg/mL (≈ 23.2 µM) |  |  |  |  |  |  | 
2 | Clc1ccc(COC(Cn2ccnc2)c2ccc(Cl)cc2Cl)cc1 (stereo not drawn) [ECONAZOLE] |  | 8 µg/mL (≈ 21 µM) | 0.157% |  |  | 0.084% |  | 8 µg/mL (≈ 21 µM) |  |  |  |  |  |  | 
3 | OC(Cn1cncn1)(Cn1cncn1)c1ccc(F)cc1F [FLUCONAZOLE] |  | > 128 µg/mL |  |  |  |  |  | 8 µg/mL (≈ 26.1 µM) | 0.171% | 0.16% | 0.03% | 0.036% |  |  | Activity (Saccharomyces cerevisiae [10]): 6%; Activity (Saccharomyces cerevisiae [11]): 24%; Activity (Saccharomyces cerevisiae [12]): 46%; Activity (Saccharomyces cerevisiae [13]): 29%; Activity (Saccharomyces cerevisiae [17]): 42%
4 | CCC(C)n1ncn(-c2ccc(N3CCN(c4ccc(OCC5COC(Cn6cncn6)(c6ccc(Cl)cc6Cl)O5)cc4)CC3)cc2)c1=O (stereo not drawn) [ITRACONAZOLE] | 0.17% | > 128 µg/mL | 0.176% | 0.166% | 0.044% | 0.042% | 0.042% | 1 µg/mL (≈ 1.42 µM) | 0.136% | 0.164% | 0.035% | 0.036% | 0.039% | 0.136% | Activity (Saccharomyces cerevisiae [18]): 5%; Activity (Saccharomyces cerevisiae [19]): 52%; Activity (Saccharomyces cerevisiae [20]): 24%; Activity (Saccharomyces cerevisiae [21]): 42%; Activity (Saccharomyces cerevisiae [22]): 6%
5 | CC(=O)N1CCN(c2ccc(OCC3COC(Cn4ccnc4)(c4ccc(Cl)cc4Cl)O3)cc2)CC1 (stereo not drawn) [KETOCONAZOLE] | 0.188% | 8 µg/mL (≈ 15.1 µM) |  |  | 0.088% |  |  | 1 µg/mL (≈ 1.88 µM) |  | 0.119% |  | 0.039% | 0.06% | 0.204% | Activity (Saccharomyces cerevisiae [25]): 7%; Activity (Saccharomyces cerevisiae [26]): 27%; Activity (Saccharomyces cerevisiae [27]): 51%; Activity (Saccharomyces cerevisiae [28]): 19%; Activity (Saccharomyces cerevisiae [29]): 35%; Activity (Saccharomyces cerevisiae [30]): 12%
6 | Clc1ccc(COC(Cn2ccnc2)c2ccc(Cl)cc2Cl)c(Cl)c1 (stereo not drawn) [MICONAZOLE] | 0.167% | 8 µg/mL (≈ 19.2 µM) | 0.141% | 0.174% | 0.023% | 0.034% | 0.024% | 8 µg/mL (≈ 19.2 µM) |  |  |  |  |  |  | 
7 | C[C@@H](c1ncncc1F)[C@](O)(Cn1cncn1)c1ccc(F)cc1F [VORICONAZOLE] | 0.154% | > 128 µg/mL | 0.156% | 0.153% | 0.051% | 0.039% | 0.046% | 0.125 µg/mL (≈ 0.358 µM) | 0.159% | 0.168% | 0.039% | 0.043% | 0.043% | 0.154% | Activity (Saccharomyces cerevisiae [31]): 4%; Activity (Saccharomyces cerevisiae [32]): 24%; Activity (Saccharomyces cerevisiae [33]): 35%; Activity (Saccharomyces cerevisiae [34]): 10%; Activity (Saccharomyces cerevisiae [35]): 0.046%; Activity (Saccharomyces cerevisiae [36]): 0.057%; Activity (Saccharomyces cerevisiae [37]): 0.159%; Activity (Saccharomyces cerevisiae [38]): 0.157%; Activity (Saccharomyces cerevisiae [39]): 27%; Activity (Saccharomyces cerevisiae [40]): 49%
